Data reported in PMC10234622 (Matrix biology : journal of the International Society for …, 2022).

Columns and labels:
[1] = tested on: Aspn in 3T3 embryonic fibroblasts; test: Aspn expression and release in 3T3 embryonic fibroblasts, western blot; format: cell-based; details: TGFβ1 5 ng/ml, 24 h; n = 4
Outline: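 3T3 fibroblasts were grown in DMEM (10 mM glucose, 10% FBS, pH 7.4) and given vehicle or TGFβ1 5 ng/ml for 24 h. Intracellular Aspn came from cell lysates and extracellular Aspn from the collected media. Equal protein (Bradford) was run on 4–12% Bis-Tris gels and transferred to nitrocellulose. Blots were blocked in 5% milk 45 min, probed with anti-ASPN 1:1000 overnight at 4 °C, then peroxidase secondary 2 h RT; n = 4.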

[2] = tested on: Aspn in differentiated H9c2 cardiomyocytes; test: Aspn expression and release in H9c2 cardiomyocytes; format: cell-based; details: TGFβ1 stimulation of cardiomyocytes
[3] = molecular target: FITC-labeled ASPN peptide (FITC-ε-Ahx-Asporin) (mouse); test: MST
H9c2 cardiomyocytes = test: Seahorse respirometry on differentiated H9c2 cardiomyocytes; format: cell-based; details: rASPN 1 nM for 24 hrs, vs vehicle, n = 3
Outline: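 H9c2 cells were seeded at 15,000/well and differentiated for 5 days, then given vehicle or rASPN 1 nM for 24 h. Medium was switched to XF base with glucose, pyruvate and glutamine, and cells equilibrated 45 min at 37 °C without CO₂. OCR was recorded at several time points, basally and after sequential oligomycin, FCCP and antimycin A/rotenone. Parameters were calculated from traces; mean with SD, n = 3, unpaired t-test.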

[4] = tested on: differentiated H9c2 cardiomyocytes; test: LDH release after hypoxia/reoxygenation; format: cell-based; details: rASPN 1 nM for 24 hrs prior to hypoxia (2 hrs) and reoxygenation (2 hrs); n = 4
[5] = tested on: differentiated H9c2 cardiomyocytes; test: TUNEL staining after hypoxia/reoxygenation; format: cell-based; details: rASPN treatment; hypoxia-reoxygenation
Outline: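 H9c2 cells were differentiated for 5 days (1% FBS, 1 nM retinoic acid) and given vehicle or rASPN 1 nM for 24 h. Hypoxia 2 h and reoxygenation 2 h followed. Cells were fixed in 2% PFA 15 min RT, permeabilized with 0.1% Triton X-100, TUNEL-labelled with fluorescein and counterstained with DAPI. TUNEL-positive nuclei were counted over many fields of 10–15 cells and expressed as a ratio to DAPI-stained cells; mean with SD.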

[6] = tested on: differentiated H9c2 cardiomyocytes; test: MitoSOX staining, ROS after hypoxia-reoxygenation; format: cell-based; details: rASPN
Outline: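 H9c2 cells were differentiated for 5 days in DMEM with 1% FBS and 1 nM retinoic acid. They were given vehicle or rASPN, then simulated hypoxia-reoxygenation; control cells stayed under normal culture. Cells were stained with MitoSOX red and imaged by fluorescence microscopy. Intensity was expressed relative to control; mean with SD, one-way ANOVA with Tukey's test.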

TGFβ1: Transforming growth factor β1
expression of Aspn (intracellular) [1]: increased expression
release of Aspn into extracellular media [1]: increased release of Aspn
Aspn induction or release in extracellular media [2]: no significant induction or any release in extracellular media

recombinant mouse TGFβ-1 protein (from UniProt P04202 279-390) (ligand)
Kd [3]: 15 nM

B1: rASPN: Recombinant asporin protein (protein, UniProt Q9BXN1 33-380, looked up)
Asporin: DMEDTDDDDDDDDDDDDDDEDNSLFPTREPRSHFFPFDLFPMCPFGCQCYSRVVHCSDLGLTSVPTNIPFDTRMLDLQNNKIKEIKENDFKGLTSLYGLILNNNKLTKIHPKAFLTTKKLRRLYLSHNQLSEIPLNLPKSLAELRIHENKVKKIQKDTFKGMNALHVLEMSANPLDNNGIEPGAFEGVTVFHIRIAEAKLTSVPKGLPPTLLELHLDYNKISTVELEDFKRYKELQRLGLGNNKITDIENGSLANIPRVREIHLENNKLKKIPSGLPELKYLQIIFLHSNSIARVGVNDFCPTVPKMKKSLYSAISLFNNPVKYWEMQPATFRCVLSRMSVQLGNFGM
maximal respiration (H9c2 cardiomyocytes; FCCP as uncoupler): significant increase
spare respiratory capacity (H9c2 cardiomyocytes; FCCP as uncoupler): significant increase
ATP production (H9c2 cardiomyocytes): increased basal OCR and ATP production
basal OCR (H9c2 cardiomyocytes): increased basal OCR
non-mitochondrial OCR (H9c2 cardiomyocytes): reducing
cell death (LDH release) [4]: reduced cell death
percent TUNEL positive cells [5]: reduced percent TUNEL positive cells
ROS production (MitoSOX) [6]: significantly reduced
